What all share (format): functional
Test [1] concerns Staphylococcus aureus. Nature of the test: Antimicrobial activity against TetK multidrug efflux pump possessing Staphylococcus aureus XU-212 by standard microdilution method. The gist of the method:
(§1)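 Broth microdilution per NCCLS guidelines, at least in duplicate, in cation-adjusted Mueller-Hinton broth (20 mg/L Ca2+, 10 mg/L Mg2+). Strains were grown first on nutrient agar. Inoculum of 5 × 10^5 cfu was set in 0.9% saline against a McFarland standard. Compounds were dissolved in DMSO and given as 2-fold serial dilutions, final 1–512 µg/mL, with at most 3.125% v/v DMSO. MIC is the lowest concentration showing no visible growth.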
(In general: Dilution methods test growth across graded concentrations, often in twofold steps.)

For test [2], the system named is Staphylococcus aureus. Nature of the test: Antimicrobial activity against epidemic methicillin-resistant Staphylococcus aureus 15 by standard microdilution method. The procedure, abridged: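 Broth microdilution following NCCLS guidelines, at least in duplicate, against EMRSA-15 (mecA) precultured on nutrient agar. Medium was cation-adjusted Mueller-Hinton broth with 20 mg/L Ca2+ and 10 mg/L Mg2+. Inoculum was 5 × 10^5 cfu in 0.9% saline, set against a McFarland standard. Compounds were dissolved in DMSO (final ≤3.125% v/v) and tested at 1–512 µg/mL in 2-fold series. MIC was the lowest concentration with no visible growth.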

The test system of test [3] is Staphylococcus aureus. Nature of the test: Antimicrobial activity against Staphylococcus aureus ATCC 25923 by standard microdilution method. The gist of the method: as §1

Values after ≈ are worked out from the molar mass of the structure shown.

Usually MIC stands for the least concentration at which growth counts as inhibited. A low value points to greater potency. With `CCn1cc(C(=O)O)c(=O)c2cc(F)c(N3CCNCC3)cc21` [NORFLOXACIN], the MIC in test [1] is 16 µg/mL (≈ 50.1 µM); in test [2], 0.5 µg/mL (≈ 1.57 µM); in test [3], 2 µg/mL (≈ 6.26 µM).

Regarding `C/C=C(\C)C(=O)O[C@H]1[C@H](O)[C@@H](O)[C@H](O[C@@H]2[C@H]3OC(=O)CCCCCCCCC[C@H](CCCCC)O[C@@H]4O[C@H](C)[C@@H](O)[C@H](O)[C@H]4O[C@@H]4O[C@H](CO)[C@@H](OC(=O)[C@H](C)[C@@H](C)O)[C@H](O)[C@H]4O[C@H](O[C@H]2C)[C@@H]3OC(=O)[C@@H](C)CC)O[C@@H]1C` [ORIZABIN IX], the values for the minimum inhibitory concentration (MIC) in test [1], in test [2] and in test [3] were over 512 µg/mL, 256 µg/mL (≈ 228 µM) and over 512 µg/mL, respectively.

With `C/C=C(\C)C(=O)O[C@H]1[C@H](O)[C@@H](O)[C@H](O[C@@H]2[C@H]3OC(=O)CCCCCCCCC[C@H](CCCCC)O[C@@H]4O[C@H](C)[C@@H](O)[C@H](O)[C@H]4O[C@@H]4O[C@H](COC(=O)[C@@H](C)[C@H](C)O)[C@@H](O)[C@H](O)[C@H]4O[C@H](O[C@H]2C)[C@@H]3OC(=O)C(C)C)O[C@@H]1C` [ORIZABIN XIII], the minimal inhibitory concentration (MIC) turned out to be 32 µg/mL (≈ 28.9 µM) in test [1], 8 µg/mL (≈ 7.22 µM) in test [2] and 8 µg/mL (≈ 7.22 µM) in test [3].

For the molecule `C/C=C(\C)C(=O)O[C@H]1[C@H](O)[C@@H](O)[C@H](O[C@@H]2[C@H]3OC(=O)CCCCCCCCC[C@H](CCCCC)O[C@@H]4O[C@H](C)[C@@H](O)[C@H](O)[C@H]4O[C@@H]4O[C@H](COC(=O)[C@H](C)[C@@H](C)O)[C@@H](O)[C@H](O)[C@H]4O[C@H](O[C@H]2C)[C@@H]3OC(=O)C(C)C)O[C@@H]1C` [ORIZABIN XII], the minimum inhibitory concentration (MIC) in test [1] is over 512 µg/mL; in test [2] it was 512 µg/mL (≈ 462 µM); in test [3] it was over 512 µg/mL.

Regarding `C/C=C(\C)C(=O)O[C@H]1[C@H](O)[C@@H](O)[C@H](O[C@@H]2[C@H]3OC(=O)CCCCCCCCC[C@H](CCCCC)O[C@@H]4O[C@H](C)[C@@H](O)[C@H](O)[C@H]4O[C@@H]4O[C@H](COC(=O)[C@@H](C)CC)[C@@H](O)[C@H](O)[C@H]4O[C@H](O[C@H]2C)[C@@H]3OC(=O)[C@H](C)[C@@H](C)O)O[C@@H]1C` [ORIZABIN XIV], the MIC stood at 64 µg/mL (≈ 57.1 µM) in test [1], 8 µg/mL (≈ 7.13 µM) in test [2] and 16 µg/mL (≈ 14.3 µM) in test [3].

Regarding `CCCCC[C@H]1CCCCCCCCCC(=O)O[C@@H]2[C@@H](O[C@@H]3O[C@H](C)[C@@H](OC(=O)[C@@H](C)CC)[C@H](O)[C@H]3O)[C@H](C)O[C@@H](O[C@H]3[C@H](O[C@H]4[C@H](O1)O[C@H](C)[C@@H](O)[C@@H]4O)O[C@H](COC(=O)[C@@H](C)CC)[C@@H](O)[C@@H]3O)[C@@H]2OC(=O)[C@@H](C)[C@H](C)O` [ORIZABIN XIX], the results for the MIC in test [1], in test [2] and in test [3] were 512 µg/mL (≈ 456 µM), 256 µg/mL (≈ 228 µM) and 128 µg/mL (≈ 114 µM), respectively.

With `C/C=C(\C)C(=O)O[C@H]1[C@H](O)[C@@H](O)[C@H](O[C@@H]2[C@H]3OC(=O)CCCCCCCCC[C@H](CCCCC)O[C@@H]4O[C@H](C)[C@@H](O)[C@H](O)[C@H]4O[C@@H]4O[C@H](COC(=O)C(C)C)[C@@H](O)[C@H](O)[C@H]4O[C@H](O[C@H]2C)[C@@H]3OC(=O)[C@@H](C)[C@H](C)O)O[C@@H]1C` [ORIZABIN XI], the MIC in test [1] was 32 µg/mL (≈ 28.9 µM); in test [2], 4 µg/mL (≈ 3.61 µM); in test [3] it was 16 µg/mL (≈ 14.4 µM).

Take `CCCCC[C@H]1CCCCCCCCCC(=O)O[C@@H]2[C@@H](O[C@@H]3O[C@H](C)[C@@H](OC(=O)[C@@H](C)CC)[C@H](O)[C@H]3O)[C@H](C)O[C@@H](O[C@H]3[C@H](O[C@H]4[C@H](O1)O[C@H](C)[C@@H](O)[C@@H]4O)O[C@H](COC(=O)[C@@H](C)CC)[C@@H](O)[C@@H]3O)[C@@H]2OC(=O)[C@H](C)[C@@H](C)O` [ORIZABIN XVIII]: the minimal inhibitory concentration (MIC) came out at 64 µg/mL (≈ 57 µM) in test [1], 64 µg/mL (≈ 57 µM) in test [2] and 32 µg/mL (≈ 28.5 µM) in test [3].

On to `C/C=C(\C)C(=O)O[C@H]1[C@H](O)[C@@H](O)[C@H](O[C@@H]2[C@H]3OC(=O)CCCCCCCCC[C@H](CCCCC)O[C@@H]4O[C@H](C)[C@@H](O)[C@H](O)[C@H]4O[C@@H]4O[C@H](COC(=O)[C@@H](C)[C@H](C)O)[C@@H](O)[C@H](O)[C@H]4O[C@H](O[C@H]2C)[C@@H]3OC(=O)[C@@H](C)CC)O[C@@H]1C` [ORIZABIN XVII], for which the MIC in test [1] amounted to 32 µg/mL (≈ 28.5 µM); in test [2], 8 µg/mL (≈ 7.13 µM); in test [3], 8 µg/mL (≈ 7.13 µM).

Consider `C/C=C(\C)C(=O)O[C@H]1[C@H](O)[C@@H](O)[C@H](O[C@@H]2[C@H]3OC(=O)CCCCCCCCC[C@H](CCCCC)O[C@@H]4O[C@H](C)[C@@H](O)[C@H](O)[C@H]4O[C@@H]4O[C@H](COC(=O)[C@H](C)[C@@H](C)O)[C@@H](O)[C@H](O)[C@H]4O[C@H](O[C@H]2C)[C@@H]3OC(=O)[C@@H](C)CC)O[C@@H]1C` [ORIZABIN XVI], for which the figures for the MIC in test [1], in test [2] and in test [3] were 128 µg/mL (≈ 114 µM), 8 µg/mL (≈ 7.13 µM) and 8 µg/mL (≈ 7.13 µM), respectively.

As for `C/C=C(\C)C(=O)O[C@H]1[C@H](O)[C@@H](O)[C@H](O[C@@H]2[C@H]3OC(=O)CCCCCCCCC[C@H](CCCCC)O[C@@H]4O[C@H](C)[C@@H](O)[C@H](O)[C@H]4O[C@@H]4O[C@H](COC(=O)[C@@H](C)CC)[C@@H](O)[C@H](O)[C@H]4O[C@H](O[C@H]2C)[C@@H]3OC(=O)[C@@H](C)[C@H](C)O)O[C@@H]1C` [ORIZABIN XV], the minimum inhibitory concentration (MIC) in test [1] came to 512 µg/mL (≈ 457 µM); in test [2] it was 16 µg/mL (≈ 14.3 µM); in test [3], 128 µg/mL (≈ 114 µM).

For the molecule `CCCCC[C@H]1CCCCCCCCCC(=O)O[C@@H]2[C@@H](O[C@@H]3O[C@H](C)[C@@H](OC(=O)[C@@H](C)CC)[C@H](O)[C@H]3O)[C@H](C)O[C@@H](O[C@H]3[C@H](O[C@H]4[C@H](O1)O[C@H](C)[C@@H](O)[C@@H]4O)O[C@H](COC(=O)[C@@H](C)[C@H](C)O)[C@@H](O)[C@@H]3O)[C@@H]2OC(=O)[C@@H](C)CC` [ORIZABIN XXI], the MIC came out at 64 µg/mL (≈ 57 µM) in test [1], 16 µg/mL (≈ 14.2 µM) in test [2] and 8 µg/mL (≈ 7.12 µM) in test [3].

For the molecule `CCCCC[C@H]1CCCCCCCCCC(=O)O[C@@H]2[C@@H](O[C@@H]3O[C@H](C)[C@@H](OC(=O)[C@@H](C)CC)[C@H](O)[C@H]3O)[C@H](C)O[C@@H](O[C@H]3[C@H](O[C@H]4[C@H](O1)O[C@H](C)[C@@H](O)[C@@H]4O)O[C@H](COC(=O)[C@H](C)[C@@H](C)O)[C@@H](O)[C@@H]3O)[C@@H]2OC(=O)[C@@H](C)CC` [ORIZABIN XX], the MIC in test [1] is over 512 µg/mL; in test [2], 32 µg/mL (≈ 28.5 µM); in test [3] it was 64 µg/mL (≈ 57 µM).

For the molecule `C/C=C(\C)C(=O)O[C@H]1[C@H](O)[C@@H](O)[C@H](O[C@@H]2[C@H]3OC(=O)CCCCCCCCC[C@H](CCCCC)O[C@@H]4O[C@H](C)[C@@H](O)[C@H](O)[C@H]4O[C@@H]4O[C@H](COC(=O)C(C)C)[C@@H](O)[C@H](O)[C@H]4O[C@H](O[C@H]2C)[C@@H]3OC(=O)[C@H](C)[C@@H](C)O)O[C@@H]1C` [ORIZABIN X], the MIC came to 32 µg/mL (≈ 28.9 µM) in test [1], 4 µg/mL (≈ 3.61 µM) in test [2] and 16 µg/mL (≈ 14.4 µM) in test [3].

Consider `CCCCC[C@H]1CCCCCCCCCC(=O)O[C@@H]2[C@@H](O[C@@H]3O[C@H](C)[C@@H](O)[C@H](O)[C@H]3O)[C@H](C)O[C@@H](O[C@H]3[C@H](O[C@H]4[C@H](O1)O[C@H](C)[C@@H](O)[C@@H]4O)O[C@H](CO)[C@@H](O)[C@@H]3O)[C@@H]2OC(=O)[C@@H](C)CC` [SCAMMONIN II], for which the results for the MIC in test [1], in test [2] and in test [3] were 512 µg/mL (≈ 545 µM), 128 µg/mL (≈ 136 µM) and 256 µg/mL (≈ 273 µM), respectively.

With `C/C=C(\C)C(=O)O[C@H]1[C@H](O)[C@@H](O)[C@H](O[C@@H]2[C@H]3OC(=O)CCCCCCCCC[C@H](CCCCC)O[C@@H]4O[C@H](C)[C@@H](O)[C@H](O)[C@H]4O[C@@H]4O[C@H](CO)[C@@H](O)[C@H](O)[C@H]4O[C@H](O[C@H]2C)[C@@H]3OC(=O)[C@@H](C)CC)O[C@@H]1C` [SCAMMONIN I], the MIC in test [1] was 128 µg/mL (≈ 125 µM); in test [2], 32 µg/mL (≈ 31.3 µM); in test [3] it was 32 µg/mL (≈ 31.3 µM).

For the molecule `CN(C)[C@@H]1C(O)=C(C(N)=O)C(=O)[C@@]2(O)C(O)=C3C(=O)c4c(O)cccc4[C@@](C)(O)[C@H]3C[C@@H]12` [TETRACYCLINE], the MIC in test [1] was determined as 64 µg/mL (≈ 144 µM); in test [2], 0.15 µg/mL (≈ 0.338 µM); in test [3] it was 0.08 µg/mL (≈ 0.18 µM).

With `CCCCC[C@H]1CCCCCCCCCC(=O)O[C@H]2[C@H](O[C@H]3[C@H](O[C@H]4[C@H](O1)O[C@H](C)[C@H](O)[C@@H]4O)O[C@H](CO)[C@@H](O)[C@@H]3O)O[C@H](C)[C@@H](O)[C@@H]2O` [TRICOLORIN F], the MIC in test [1], in test [2] and in test [3] was over 512 µg/mL throughout.

Turning to `CCCCC[C@H](CCCCCCCCCC(=O)OC[C@H]1O[C@H]2O[C@H]3[C@H](O[C@@H](CCCCC)CCCCCCCCCC(=O)O[C@H]4[C@H](O[C@@H]2[C@@H](O)[C@@H]1O)O[C@H](C)[C@@H](O)[C@@H]4O)O[C@H](C)[C@H](O)[C@@H]3O)O[C@@H]1O[C@H](C)[C@H](O)[C@H](O)[C@H]1O[C@@H]1O[C@H](CO)[C@@H](O)[C@H](O)[C@H]1O[C@@H]1O[C@H](C)[C@@H](O)[C@H](O)[C@H]1O` [TRICOLORIN J], the MIC in test [1], in test [2] and in test [3] was over 256 µg/mL each time.

The values above are taken from ChEMBL document CHEMBL1157295, “Polyacylated oligosaccharides from medicinal Mexican morning glory species as antibacterials and inhibitors of multidrug resistance in Staphylococcus aureus” (2006).
